Reference: ChEMBL document CHEMBL2034909, “Inhibition of thioredoxin reductase by a novel series of bis-1,2-benzisoselenazol-3(2H)-ones: Organoselenium compounds for cancer therapy” (Bioorg Med Chem, 2012)
Activity calls are given as the source filed them. No cut-off for these calls is given here.

Legend:
[1] = Growth inhibition of human U87MG cells after 48 hrs by MTT assay; type: functional, cell-based, U-87MG ATCC; details: U-87 MG
How it was run: (§1)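 Exponentially growing cells were seeded at 4000–5000 per well. LoVo was grown in RPMI 1640 and MIA PaCa-2 and U87 MG in DMEM, each with 10% FBS and penicillin/streptomycin at 37 °C under 5% CO2. Compounds in DMSO (0–50 μM) were added for 48 h, and growth was read by MTT.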

Thioredoxin reductase [2] = target: T1, Thioredoxin reductase (Homo sapiens, UniProt Q16881+Q9NNW7+Q86VQ6); experiment: Inhibition of TrxR in human U87MG cells after 12 hrs by insulin-reducing method; type: cell-based; details: for inhibition: U-87MG ATCC; for IC50: u-87mg atcc
How it was run: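 U87 MG cells were treated with graded compound concentrations for 12 h, with 1% DMSO as control. Reactions were quenched with guanidine-HCl/DTNB and read at A412. The Trx-free blank was subtracted.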

MIA PaCa-2 = experiment: Growth inhibition of human MIAPaCa2 cells after 48 hrs by MTT assay; type: functional, cell-based; details: MIA PaCa-2, 48 h; how it was run: as §1
[3] = target: T2, Thioredoxin reductase 1, cytoplasmic (Rattus norvegicus, UniProt O89049); experiment: (§2) Inhibition of TrxR1 in rat liver homogenate preincubated for 5 mins measured by DNTB assay; type: tissue-based
T2 sequence (O89049 whole entry): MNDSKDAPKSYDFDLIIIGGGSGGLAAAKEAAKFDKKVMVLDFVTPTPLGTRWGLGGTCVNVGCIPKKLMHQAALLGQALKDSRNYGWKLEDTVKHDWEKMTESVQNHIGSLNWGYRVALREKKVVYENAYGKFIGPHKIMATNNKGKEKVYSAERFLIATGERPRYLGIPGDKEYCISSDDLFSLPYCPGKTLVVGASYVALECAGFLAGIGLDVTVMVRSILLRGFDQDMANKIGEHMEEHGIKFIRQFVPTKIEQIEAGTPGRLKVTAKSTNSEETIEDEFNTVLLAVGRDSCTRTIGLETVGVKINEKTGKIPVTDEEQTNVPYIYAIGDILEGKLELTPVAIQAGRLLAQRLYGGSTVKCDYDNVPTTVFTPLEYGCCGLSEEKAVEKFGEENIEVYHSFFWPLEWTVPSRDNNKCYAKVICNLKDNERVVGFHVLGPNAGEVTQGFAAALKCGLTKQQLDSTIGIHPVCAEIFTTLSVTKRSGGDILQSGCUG
How it was run: (§3)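 Rat liver TrxR (purified, 10 μg) in 100 mM potassium phosphate, 2 mM EDTA, pH 7.4 with NADPH, pre-incubated 5 min with inhibitor (DMSO control) at room temperature. DTNB was then added and A412 increase followed over the first 120 s. IC50 given as mean ± SD of triplicate experiments.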

[4] = target: T3, Thioredoxin reductase 1, cytoplasmic (Rattus norvegicus) (UniProt O89049); experiment: as §2; type: tissue-based; how it was run: as §3
T3 sequence (whole entry): T2 sequence (O89049 whole entry)

LoVo = experiment: Growth inhibition of human LoVo cells after 48 hrs by MTT assay; type: functional, cell-based; how it was run: as §1
[5] = target: T4, Glutathione reductase, mitochondrial (Homo sapiens) (UniProt P00390); experiment: Inhibition of human glutathione reductase at 100 uM after 10 mins by GSSH reduction assay
T4 sequence (whole entry): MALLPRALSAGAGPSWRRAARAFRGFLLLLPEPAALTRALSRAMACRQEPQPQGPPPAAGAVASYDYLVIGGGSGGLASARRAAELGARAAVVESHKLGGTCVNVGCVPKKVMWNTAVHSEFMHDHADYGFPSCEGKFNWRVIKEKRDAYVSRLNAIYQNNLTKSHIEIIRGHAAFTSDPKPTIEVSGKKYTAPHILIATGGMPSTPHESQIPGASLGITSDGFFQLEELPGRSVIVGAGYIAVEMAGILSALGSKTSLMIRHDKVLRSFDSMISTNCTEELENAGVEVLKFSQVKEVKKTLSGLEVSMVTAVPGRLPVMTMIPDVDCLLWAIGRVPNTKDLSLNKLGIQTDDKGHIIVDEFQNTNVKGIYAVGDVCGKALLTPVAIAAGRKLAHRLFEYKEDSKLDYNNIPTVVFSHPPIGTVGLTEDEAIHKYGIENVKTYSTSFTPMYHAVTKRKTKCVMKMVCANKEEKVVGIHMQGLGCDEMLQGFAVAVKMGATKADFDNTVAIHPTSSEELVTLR

[6] = Binding affinity to TrxR Sec498 residue at pH 6.5 after 2 hrs by BIAM assay
[7] = Binding affinity to TrxR Cys497 residue at pH 8.5 after 2 hrs by BIAM assay
[8] = Binding affinity to TrxR Sec498 residue at pH 8.5 after 2 hrs by BIAM assay
[9] = Time dependent inhibition of TrxR
[10] = Reversible inhibition of TrxR by ultrafiltration assay
[11] = Mixed type inhibition of TrxR by Michaelis-Menten plot analysis
Thioredoxin reductase [12] = target: T1, Thioredoxin reductase; experiment: Inhibition of TrxR in human U87MG cells at 20 uM after 12 hrs by insulin-reducing method; type: cell-based; details: U-87MG ATCC
How it was run: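 U87 MG glioma cells were treated with compound for 12 h (1% DMSO control), washed in PBS, lysed in Triton/deoxycholate/EDTA/SDS/PMSF buffer and spun at 13000g. Lysate protein (40 µg, BCA) was incubated 30 min at 37 °C with HEPES pH 7.6, EDTA, 1 mM NADPH, 1 µM E. coli Trx and 2.5 mg/ml insulin. Quench with guanidine-HCl/DTNB, read A412, subtract the no-Trx blank.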

Homo sapiens = organism: Homo sapiens; experiment: Inhibition of human […] Sec498Cys mutant at 100 uM after 10 mins by GSSH reduction assay
Thioredoxin reductase [13] = target: T1, Thioredoxin reductase; experiment: Inhibition of human C-terminal truncated TrxR; type: protein assay

Row | SMILES | IC50 [1] | IC50 (MIA PaCa-2) | IC50 [3] | inhibition [4] | other results
1 | Cc1ccc2[se]n(CCn3[se]c4ccc(C)cc4c3=O)c(=O)c2c1 | 17.8 µM | 5.94 µM | 1.26 µM | Dose-dependent effect | inhibition (Thioredoxin reductase [2]): Dose-dependent effect; IC50 (LoVo): 6.12 µM
2 | O=c1c2ccccc2[se]n1CCCCn1[se]c2ccccc2c1=O | – | – | 1.03 µM | Dose-dependent effect | –
3 | O=c1c2ccc(F)cc2[se]n1CCn1[se]c2cc(F)ccc2c1=O | 12.6 µM | 8.47 µM | 0.82 µM | Dose-dependent effect | –
4 | Cc1ccc2[se]n(C3CCC(n4[se]c5ccc(C)cc5c4=O)CC3)c(=O)c2c1 (centres undefined) | – | – | > 50 µM | Dose-dependent effect | –
5 | Cc1ccc2[se]n(CCCCCCn3[se]c4ccc(C)cc4c3=O)c(=O)c2c1 | – | – | 4.91 µM | Dose-dependent effect | –
6 | Cc1ccc2[se]n(CCCn3[se]c4ccc(C)cc4c3=O)c(=O)c2c1 | – | – | 1.16 µM | Dose-dependent effect | –
7 | O=c1c2cc([N+](=O)[O-])ccc2[se]n1CCn1[se]c2ccc([N+](=O)[O-])cc2c1=O | > 50 µM | > 50 µM | 0.57 µM | Dose-dependent effect | inhibition (Thioredoxin reductase [2]): Dose-dependent effect
8 | O=c1c2ccccc2[se]n1CCCn1[se]c2ccccc2c1=O | – | – | 0.78 µM | Dose-dependent effect | –
9 | O=c1c2ccccc2[se]n1C1CCCCC1n1[se]c2ccccc2c1=O (centres undefined) | > 50 µM | 11.5 µM | 12.8 µM | Dose-dependent effect | IC50 (LoVo): 17.2 µM
10 | O=c1c2cc(F)ccc2[se]n1CCCn1[se]c2ccc(F)cc2c1=O | – | – | 0.86 µM | Dose-dependent effect | –
11 | O=c1c2ccc(Cl)cc2[se]n1CCn1[se]c2cc(Cl)ccc2c1=O | > 50 µM | > 50 µM | 2.87 µM | Dose-dependent effect | –
12 | O=c1c2ccccc2[se]n1Cc1ccc(-n2[se]c3ccccc3c2=O)cc1 | – | > 50 µM | 47.7 µM | Dose-dependent effect | IC50 (LoVo): > 50 µM
13 | O=c1c2cc(Cl)ccc2[se]n1CCn1[se]c2ccc(Cl)cc2c1=O | > 50 µM | > 50 µM | 1.31 µM | Dose-dependent effect | –
14 | COc1ccc2[se]n(CCn3[se]c4ccc(OC)cc4c3=O)c(=O)c2c1 | 1.64 µM | 2.84 µM | 0.13 µM | Dose-dependent effect | inhibition [5]: < 30%; inhibition [6]: Dose-dependent effect; IC50 (Thioredoxin reductase [2]): 2 µM; inhibition [7]: Dose-dependent effect; inhibition [8]: Dose-dependent effect; inhibition [9]: Active; IC50 (LoVo): 5.28 µM; inhibition [10]: Active; inhibition [11]: Active; inhibition (Thioredoxin reductase [12]): > 90%
15 | O=c1c2ccccc2[se]n1CCCCCCn1[se]c2ccccc2c1=O | – | – | 1.66 µM | Dose-dependent effect | –
16 | O=c1c2cc(Br)ccc2[se]n1CCCCCn1[se]c2ccc(Br)cc2c1=O | – | – | 1.59 µM | Dose-dependent effect | –
17 | O=c1c2cc(F)ccc2[se]n1CCCCCn1[se]c2ccc(F)cc2c1=O | – | – | 3.87 µM | Dose-dependent effect | –

Row | SMILES | IC50 [1] | IC50 (MIA PaCa-2) | IC50 [3] | inhibition [4] | other results
18 | O=c1c2ccccc2[se]n1-c1ccc(-n2[se]c3ccccc3c2=O)cc1 | > 50 µM | > 50 µM | 34.3 µM | Dose-dependent effect | –
19 | O=c1c2ccccc2[se]n1CCCCCCCCn1[se]c2ccccc2c1=O | – | – | 4.49 µM | Dose-dependent effect | –
20 | O=c1c2cc(Cl)ccc2[se]n1CCCCCn1[se]c2ccc(Cl)cc2c1=O | – | – | 1.8 µM | Dose-dependent effect | –
21 | O=c1c2cc(O)ccc2[se]n1CCn1[se]c2ccc(O)cc2c1=O | 6.6 µM | 5.3 µM | 0.32 µM | Dose-dependent effect | IC50 (LoVo): 6.53 µM
22 | O=c1c2cc(F)ccc2[se]n1CCCCn1[se]c2ccc(F)cc2c1=O | – | – | 1.64 µM | Dose-dependent effect | –
23 | CC(=O)Oc1ccc2[se]n(CCn3[se]c4ccc(OC(C)=O)cc4c3=O)c(=O)c2c1 | 20.8 µM | 10.2 µM | 22.6 µM | Dose-dependent effect | –
24 | Cc1ccc2[se]n(CCCCCn3[se]c4ccc(C)cc4c3=O)c(=O)c2c1 | 12.2 µM | 6.71 µM | 3.16 µM | Dose-dependent effect | IC50 (LoVo): 16.6 µM
25 | O=c1c2cc(F)ccc2[se]n1CCn1[se]c2ccc(F)cc2c1=O | 6.95 µM | 3.07 µM | 0.28 µM | Dose-dependent effect | IC50 (LoVo): 4.55 µM
26 | O=c1c2ccccc2on1CCn1oc2ccccc2c1=O | – | – | > 100 µM | Dose-dependent effect | –
27 | Cc1ccc2[se]n(CCCCn3[se]c4ccc(C)cc4c3=O)c(=O)c2c1 | – | – | 2.38 µM | Dose-dependent effect | –
28 | O=c1c2ccccc2[se]n1CCCCCn1[se]c2ccccc2c1=O | 6.05 µM | 3.27 µM | 1.95 µM | Dose-dependent effect | IC50 (LoVo): 5.5 µM
29 | O=c1c2cc(Br)ccc2[se]n1CCn1[se]c2ccc(Br)cc2c1=O | > 50 µM | > 50 µM | 1.58 µM | Dose-dependent effect | inhibition (Thioredoxin reductase [2]): Dose-dependent effect
30 | O=c1c2ccccc2[se]n1CCn1[se]c2ccccc2c1=O [ETHASELEN] | 6.41 µM | 3.79 µM | – | Dose-dependent effect | inhibition (Homo sapiens): inactive; inhibition [5]: inactive; inhibition (Thioredoxin reductase [2]): Dose-dependent effect; IC50 (Thioredoxin reductase [2]): 5 µM; inhibition (Thioredoxin reductase [13]): inactive; IC50 (LoVo): 7.67 µM
31 | O=c1c2ccc(Cl)cc2[se]n1CCCCCn1[se]c2cc(Cl)ccc2c1=O | – | – | 4.54 µM | Dose-dependent effect | –
32 | O=c1c2ccccc2[se]n1CCCCCCCn1[se]c2ccccc2c1=O | – | – | 5.85 µM | Dose-dependent effect | –
33 | O=c1c2ccccc2sn1CCn1sc2ccccc2c1=O | – | – | 48.1 µM | Dose-dependent effect | –
34 | O=c1c2ccc(F)cc2[se]n1CCCCCn1[se]c2cc(F)ccc2c1=O | – | – | 2.91 µM | Dose-dependent effect | –
